Data reported in ChEMBL document CHEMBL3044834, “Novel protoporphyrinogen oxidase inhibitors: 3H-pyrazolo[3,4-d][1,2,3]triazin-4-one derivatives” (J Agric Food Chem, 2008).

Tested on: Digitaria sanguinalis
Assay: Herbicidal activity against Digitaria sanguinalis (hairy crabgrass) assessed as inhibition of fresh weed plant weight at 1500 g/ha using pre-emergence treatment protocol
Assay type: functional

Row | Structure (SMILES) | inhibition at 1500 g/ha
1 | C=CCN1C(=O)COc2cc(F)c(-n3nnc4c(cnn4C)c3=O)cc21 | 0%
2 | CCOC(=O)Oc1cc(-n2nnc3c(cnn3C)c2=O)c(F)cc1Cl | 0%
3 | COc1cc(-n2nnc3c(cnn3C)c2=O)c(F)cc1Cl | 0%
4 | C#CCOc1cc(-n2nnc3c(c(C(F)(F)F)nn3C)c2=O)c(F)cc1Cl | 6.7%
5 | Cn1ncc2c(=O)n(-c3cc(OC/C=C/Cl)c(Cl)cc3F)nnc21 | 1.4%
6 | C=C(Cl)COc1cc(-n2nnc3c(cnn3C)c2=O)c(F)cc1Cl | 0%
7 | C#CCN1C(=O)COc2cc(F)c(-n3nnc4c(c(C(F)(F)F)nn4C)c3=O)cc21 | 8.3%
8 | C#CCOc1cc(-n2nnc3c(c(C)nn3C)c2=O)c(F)cc1Cl | 38.3%
9 | COCCOCOc1cc(-n2nnc3c(cnn3C)c2=O)c(F)cc1Cl | 2.3%
10 | CCCCOc1cc(-n2nnc3c(cnn3C)c2=O)c(F)cc1Cl | 0%

Tested on: Amaranthus retroflexus
Assay: Herbicidal activity against Amaranthus retroflexus assessed as inhibition of fresh weed plant weight at 1500 g/ha using post-emergence treatment protocol
Assay type: functional
Summary of the method: (§1)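 Test compounds made up as emulsions by dissolving in 100 µL N,N-dimethylformamide, then adding a little Tween 20 and water. For post-emergence, weed seedlings at one leaf and one stem were sprayed at the same rates as the pre-emergence test. Fresh weight was recorded 15 days after treatment and expressed as percent inhibition versus controls. All treatments were run in triplicate.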

Row | Structure (SMILES) | inhibition at 1500 g/ha
11 | C=CCN1C(=O)COc2cc(F)c(-n3nnc4c(cnn4C)c3=O)cc21 | 20.3%
12 | CCOC(=O)Oc1cc(-n2nnc3c(cnn3C)c2=O)c(F)cc1Cl | 7.7%
13 | COc1cc(-n2nnc3c(cnn3C)c2=O)c(F)cc1Cl | 37.5%
14 | C#CCOc1cc(-n2nnc3c(c(C(F)(F)F)nn3C)c2=O)c(F)cc1Cl | 5.5%
15 | Cn1ncc2c(=O)n(-c3cc(OC/C=C/Cl)c(Cl)cc3F)nnc21 | 14%
16 | C=C(Cl)COc1cc(-n2nnc3c(cnn3C)c2=O)c(F)cc1Cl | 54.1%
17 | C#CCN1C(=O)COc2cc(F)c(-n3nnc4c(c(C(F)(F)F)nn4C)c3=O)cc21 | 0%
18 | C#CCOc1cc(-n2nnc3c(c(C)nn3C)c2=O)c(F)cc1Cl | 0%
19 | COCCOCOc1cc(-n2nnc3c(cnn3C)c2=O)c(F)cc1Cl | 74.9%
20 | CCCCOc1cc(-n2nnc3c(cnn3C)c2=O)c(F)cc1Cl | 16.6%

Tested on: Amaranthus retroflexus
Assay: Herbicidal activity against Amaranthus retroflexus assessed as inhibition of fresh weed plant weight at 1500 g/ha using pre-emergence treatment protocol
Assay type: functional

Row | Structure (SMILES) | inhibition at 1500 g/ha
21 | C=CCN1C(=O)COc2cc(F)c(-n3nnc4c(cnn4C)c3=O)cc21 | 30.6%
22 | CCOC(=O)Oc1cc(-n2nnc3c(cnn3C)c2=O)c(F)cc1Cl | 0%
23 | COc1cc(-n2nnc3c(cnn3C)c2=O)c(F)cc1Cl | 40.5%
24 | C#CCOc1cc(-n2nnc3c(c(C(F)(F)F)nn3C)c2=O)c(F)cc1Cl | 15.5%
25 | Cn1ncc2c(=O)n(-c3cc(OC/C=C/Cl)c(Cl)cc3F)nnc21 | 0%
26 | C=C(Cl)COc1cc(-n2nnc3c(cnn3C)c2=O)c(F)cc1Cl | 11%
27 | C#CCN1C(=O)COc2cc(F)c(-n3nnc4c(c(C(F)(F)F)nn4C)c3=O)cc21 | 0%
28 | C#CCOc1cc(-n2nnc3c(c(C)nn3C)c2=O)c(F)cc1Cl | 0%
29 | COCCOCOc1cc(-n2nnc3c(cnn3C)c2=O)c(F)cc1Cl | 51.8%
30 | CCCCOc1cc(-n2nnc3c(cnn3C)c2=O)c(F)cc1Cl | 0%

Tested on: Digitaria sanguinalis
Assay: Herbicidal activity against Digitaria sanguinalis (hairy crabgrass) assessed as inhibition of fresh weed plant weight at 1500 g/ha using post-emergence treatment protocol
Assay type: functional
Summary of the method: as §1

Row | Structure (SMILES) | inhibition at 1500 g/ha
31 | C=CCN1C(=O)COc2cc(F)c(-n3nnc4c(cnn4C)c3=O)cc21 | 27%
32 | CCOC(=O)Oc1cc(-n2nnc3c(cnn3C)c2=O)c(F)cc1Cl | 0%
33 | COc1cc(-n2nnc3c(cnn3C)c2=O)c(F)cc1Cl | 20.6%
34 | C#CCOc1cc(-n2nnc3c(c(C(F)(F)F)nn3C)c2=O)c(F)cc1Cl | 0%
35 | Cn1ncc2c(=O)n(-c3cc(OC/C=C/Cl)c(Cl)cc3F)nnc21 | 0%
36 | C=C(Cl)COc1cc(-n2nnc3c(cnn3C)c2=O)c(F)cc1Cl | 0%
37 | C#CCN1C(=O)COc2cc(F)c(-n3nnc4c(c(C(F)(F)F)nn4C)c3=O)cc21 | 0%
38 | C#CCOc1cc(-n2nnc3c(c(C)nn3C)c2=O)c(F)cc1Cl | 0%
39 | COCCOCOc1cc(-n2nnc3c(cnn3C)c2=O)c(F)cc1Cl | 0%
40 | CCCCOc1cc(-n2nnc3c(cnn3C)c2=O)c(F)cc1Cl | 0%

Tested on: Brassica rapa subsp. oleifera
Assay: Herbicidal activity against Brassica rapa subsp. oleifera assessed as inhibition of fresh weed plant weight at 1500 g/ha using post-emergence treatment protocol
Assay type: functional
Summary of the method: as §1

Row | Structure (SMILES) | inhibition at 1500 g/ha
41 | C=CCN1C(=O)COc2cc(F)c(-n3nnc4c(cnn4C)c3=O)cc21 | 20.9%
42 | CCOC(=O)Oc1cc(-n2nnc3c(cnn3C)c2=O)c(F)cc1Cl | 0%
43 | COc1cc(-n2nnc3c(cnn3C)c2=O)c(F)cc1Cl | 28.3%
44 | C#CCOc1cc(-n2nnc3c(c(C(F)(F)F)nn3C)c2=O)c(F)cc1Cl | 32.7%
45 | Cn1ncc2c(=O)n(-c3cc(OC/C=C/Cl)c(Cl)cc3F)nnc21 | 2.9%
46 | C=C(Cl)COc1cc(-n2nnc3c(cnn3C)c2=O)c(F)cc1Cl | 0%
47 | C#CCN1C(=O)COc2cc(F)c(-n3nnc4c(c(C(F)(F)F)nn4C)c3=O)cc21 | 20.8%
48 | C#CCOc1cc(-n2nnc3c(c(C)nn3C)c2=O)c(F)cc1Cl | 0%
49 | COCCOCOc1cc(-n2nnc3c(cnn3C)c2=O)c(F)cc1Cl | 28%
50 | CCCCOc1cc(-n2nnc3c(cnn3C)c2=O)c(F)cc1Cl | 16.1%

Tested on: Brassica rapa subsp. oleifera
Assay: Herbicidal activity against Brassica rapa subsp. oleifera assessed as inhibition of fresh weed plant weight at 1500 g/ha using pre-emergence treatment protocol
Assay type: functional

Row | Structure (SMILES) | inhibition at 1500 g/ha
51 | C=CCN1C(=O)COc2cc(F)c(-n3nnc4c(cnn4C)c3=O)cc21 | 17.5%
52 | CCOC(=O)Oc1cc(-n2nnc3c(cnn3C)c2=O)c(F)cc1Cl | 0%
53 | COc1cc(-n2nnc3c(cnn3C)c2=O)c(F)cc1Cl | 0%
54 | C#CCOc1cc(-n2nnc3c(c(C(F)(F)F)nn3C)c2=O)c(F)cc1Cl | 21.6%
55 | Cn1ncc2c(=O)n(-c3cc(OC/C=C/Cl)c(Cl)cc3F)nnc21 | 0%
56 | C=C(Cl)COc1cc(-n2nnc3c(cnn3C)c2=O)c(F)cc1Cl | 0%
57 | C#CCN1C(=O)COc2cc(F)c(-n3nnc4c(c(C(F)(F)F)nn4C)c3=O)cc21 | 0%
58 | C#CCOc1cc(-n2nnc3c(c(C)nn3C)c2=O)c(F)cc1Cl | 9.5%
59 | COCCOCOc1cc(-n2nnc3c(cnn3C)c2=O)c(F)cc1Cl | 0%
60 | CCCCOc1cc(-n2nnc3c(cnn3C)c2=O)c(F)cc1Cl | 4.8%

Tested on: Echinochloa crus-galli
Assay: Herbicidal activity against Echinochloa crus-galli (barnyard grass) assessed as inhibition of fresh weed plant weight at 1500 g/ha using pre-emergence treatment protocol
Assay type: functional

Row | Structure (SMILES) | inhibition at 1500 g/ha
61 | C=CCN1C(=O)COc2cc(F)c(-n3nnc4c(cnn4C)c3=O)cc21 | 24.4%
62 | CCOC(=O)Oc1cc(-n2nnc3c(cnn3C)c2=O)c(F)cc1Cl | 19.8%
63 | COc1cc(-n2nnc3c(cnn3C)c2=O)c(F)cc1Cl | 11.3%
64 | C#CCOc1cc(-n2nnc3c(c(C(F)(F)F)nn3C)c2=O)c(F)cc1Cl | 0%
65 | Cn1ncc2c(=O)n(-c3cc(OC/C=C/Cl)c(Cl)cc3F)nnc21 | 9.7%
66 | C=C(Cl)COc1cc(-n2nnc3c(cnn3C)c2=O)c(F)cc1Cl | 15.9%
67 | C#CCN1C(=O)COc2cc(F)c(-n3nnc4c(c(C(F)(F)F)nn4C)c3=O)cc21 | 3%
68 | C#CCOc1cc(-n2nnc3c(c(C)nn3C)c2=O)c(F)cc1Cl | 0%
69 | COCCOCOc1cc(-n2nnc3c(cnn3C)c2=O)c(F)cc1Cl | 5.6%
70 | CCCCOc1cc(-n2nnc3c(cnn3C)c2=O)c(F)cc1Cl | 0%

Tested on: Echinochloa crus-galli
Assay: Herbicidal activity against Echinochloa crus-galli (barnyard grass) assessed as inhibition of fresh weed plant weight at 1500 g/ha using post-emergence treatment protocol
Assay type: functional
Summary of the method: as §1

Row | Structure (SMILES) | inhibition at 1500 g/ha
71 | C=CCN1C(=O)COc2cc(F)c(-n3nnc4c(cnn4C)c3=O)cc21 | 9.1%
72 | CCOC(=O)Oc1cc(-n2nnc3c(cnn3C)c2=O)c(F)cc1Cl | 37.7%
73 | COc1cc(-n2nnc3c(cnn3C)c2=O)c(F)cc1Cl | 1%
74 | C#CCOc1cc(-n2nnc3c(c(C(F)(F)F)nn3C)c2=O)c(F)cc1Cl | 2.4%
75 | Cn1ncc2c(=O)n(-c3cc(OC/C=C/Cl)c(Cl)cc3F)nnc21 | 11.1%
76 | C=C(Cl)COc1cc(-n2nnc3c(cnn3C)c2=O)c(F)cc1Cl | 31.1%
77 | C#CCN1C(=O)COc2cc(F)c(-n3nnc4c(c(C(F)(F)F)nn4C)c3=O)cc21 | 8.2%
78 | C#CCOc1cc(-n2nnc3c(c(C)nn3C)c2=O)c(F)cc1Cl | 0%
79 | COCCOCOc1cc(-n2nnc3c(cnn3C)c2=O)c(F)cc1Cl | 43.6%
80 | CCCCOc1cc(-n2nnc3c(cnn3C)c2=O)c(F)cc1Cl | 0%
